# Experiments:
# Majidae [1] = test: The compound was tested for optical responses recorded from spider crab walking leg nerve bundles upon staining.; assay type: functional
# Summary of the method: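 Nerve bundles stained 30 min in Tris-buffered artificial sea water (pH 8) with 25-50 nM dye, poorly soluble dyes first dissolved in 0.1 mL 95% EtOH per 100 mL; excitation with 365 ± 10 nm light from xenon-mercury lamp; time-averaged fluorescence recorded with extracellular compound action potential; ΔI/I (excitation-linked change over resting intensity); mean ± SE of 2-8 experiments.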
# Majidae [2] = test: The compound was tested for its ability to block the excitability of spider crab walking leg nerve bundles, peak action potential amplitude, recorded by a pair of external Ag-AgCl electrodes.; assay type: functional
# Summary of the method: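 Libinia emarginata claw/walking-leg nerve bundles; compound applied in external bath at 1 mM for 20 min in physiological saline (416 mM NaCl, 10 mM KCl, 11 mM CaCl2, 55 mM MgCl2, 2.5 mM NaHCO3, pH 8.0); 0.4-ms threshold pulses; 18-20 °C; % decrease in peak compound action potential amplitude via external Ag-AgCl electrodes; mean ± SE of 4-6 experiments.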
# Majidae [3] = test: The compound was tested for its ability to block the excitability of spider crab walking leg nerve bundles, the peak action potential amplitude, upon washing in physiological saline for 20 minutes.; assay type: functional, organism-based
# Summary of the method: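 Spider crab (Libinia emarginata) nerve bundles exposed to 1 mM compound in bath for 20 min, then washed 20 min in physiological saline (pH 8.0); stimulation with 0.4-ms threshold pulses at 18-20 °C; value is percent recovery of peak compound action potential amplitude relative to control; mean ± SE of 4-6 experiments.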
SMILES,Delta I/I (Majidae [1]),Decrease (Majidae [2]) [%],Recovery (Majidae [3]) [%]
C[C@@H](Cc1ccccc1)NS(=O)(=O)c1cccc2c(N(C)C)cccc12,7e-05,,
CN(C)c1cccc2c(S(=O)(=O)N[C@@H](CO)Cc3ccccc3)cccc12,0.00015,,
CN(C)c1cccc2c(C(=O)N[C@@H](CO)Cc3ccccc3)cccc12,0.00025,,
C[C@H](Cc1ccccc1)NS(=O)(=O)c1cccc2c(N(C)C)cccc12,8.5e-05,,
C[C@@H](Cc1ccc(N)cc1)N(C)C,,33,100
CN(C)c1cccc2c(S(=O)(=O)N[C@H](CO)Cc3ccccc3)cccc12,0.00018,,
C[C@H](Cc1ccc(N)cc1)N(C)C,,28,100
C[C@@H](Cc1ccccc1)NC(=O)c1cccc2c(N(C)C)cccc12,0.00038,,
C[C@H](Cc1ccc([N+](=O)[O-])cc1)N(C)C,,93,46
CN(C)c1cccc2c(C(=O)N[C@H](CO)Cc3ccccc3)cccc12,0.00024,,
C[C@H](Cc1ccccc1)NC(=O)c1cccc2c(N(C)C)cccc12,0.00035,,
C[C@@H](Cc1ccc([N+](=O)[O-])cc1)N(C)C,,84,35
